For 28 molecules, growth inhibition results are on record in PubChem BioAssay AID638 (SRMLSC, 2007).

Out of some 1,300 compounds screened, about 65 (5%) were called active. Only a sample is shown. Measured potencies and affinities stand elsewhere. Unmarked numbers belong to inactive results.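 How the source made its calls: active means growth inhibition reaching a set limit at one or more tested doses; inactive means the rest.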

The test is described as follows: growth inhibition of wild-type E. coli, dose response, BW25113 wild type, OD615 (AID 638). The settings on record: at 100 µM (top of the series) unless noted. The procedure, abridged: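 Assay system: E. coli BW25113 wild type. Doses: compound concentration series. Timing: 20 h compound exposure, 37 °C. Technique: OD615 absorbance. Medium: LB broth containing kanamycin at 50 µg/mL. Benchmarks: chloramphenicol at 30 µM final as inhibition control. Measure: IC50 from 4-parameter logistic, bounds fixed 0–100%.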
Regarding `c1csc(-c2noc(COc3ccc4c(c3)CCCC4)n2)c1`, the growth inhibition is 14.2%. The value for `O=C(c1cccc(COc2ccc(Cl)cc2Cl)c1)N1CCN(c2ccccn2)CC1` was -14.7%; that for `COc1ccccc1-c1cc(C(=O)NCc2ccc(F)cc2)no1` was -0.01%; that for `C(=C\c1ccccc1)/CN1CCN(c2ncnc3c2oc2ccccc23)CC1` was -1.65%. The same measure for `CCc1cc2c3c(c(=O)oc2cc1O)CCCC3`: -5.58%; for `Cc1ccc(C)n1-n1cnc2sc(-c3ccccc3)cc2c1=O`: -14.3%; for `COCc1cc(C)nc2sc3c(=O)oc(C)nc3c12`: 10.4%. The same measure for `C=C(C)COc1ccc(-c2n[nH]c(C)c2Oc2ccccc2OC)c(O)c1`: 0.02%; for `CCN(CC)S(=O)(=O)c1ccc2[nH]cc(C(=O)NCCC3=CCCCC3)c(=O)c2c1`: -6.85%. For `c1ccc(N2CCN(c3ncnc4c3oc3ccccc34)CC2)cc1`, the growth inhibition is -9.68%. On to `O=C1c2ccccc2C(O)(Cc2ccccc2)N1C1CCCCC1` (stereo not drawn), for which the growth inhibition was -0.01%. The value for `CC(C)(C)C1CCC2(CC1)C(C#N)=C(SCC(=O)NC1CCCCC1)NC(=O)C2C#N` (stereo not drawn) was 12.2%; that for `N#CC1=C(SCC(=O)NC23CC4CC(CC(C4)C2)C3)NC(=O)C(C#N)C12CCCCC2` (stereo not drawn) was 18.1% (active); that for `CC(=Nc1ccc(O)cc1)c1sc2ccccc2c1O` was -1.71%.

In the case of `CCC(CC)c1nnc(NC(=O)c2c(-c3ccccc3)noc2C)s1`, the growth inhibition is 9.3%. Consider `CCn1c2ccccc2c2cc(NC(=O)c3ccco3)ccc21`, for which the growth inhibition was -3.49%. As to `Cc1cccc(NC(=O)c2cc(NC(=O)C3CCCCC3C(=O)O)ccc2N2CCCCC2)c1` (stereo not drawn), the growth inhibition is -4.25%. For `CCC(Oc1ccccc1)C(=O)Nc1ccc(-c2nnc(-c3ccco3)o2)cc1` (stereo not drawn), the growth inhibition is -9.73%. The same measure for `CC1CCC(C(C)C)C(OC(=O)COC(=O)c2ccc(=O)[nH]c2)C1` (stereo not drawn): 1.53%; for `CCOC(=O)Cc1c(C)nc2c(-c3cccc(Br)c3)c[nH]n2c1=O`: 7.94%. The value for `Cc1ccc(O)c(C(=O)CC(=O)c2cccc(F)c2)c1` was 11.9%; that for `CCOC(=O)c1cn(CC)c2cc(N3CCOCC3)c(F)cc2c1=O` was 4.05% [at 50 µM]. Consider `Cc1ccc(C)c(Cn2c(CN(C)Cc3ccccc3)nc3c2c(=O)n(C)c(=O)n3C)c1`, for which the growth inhibition is -10%. For `c1ccc(-c2nc(CSc3nnc(-c4cccs4)o3)cs2)cc1`, the growth inhibition was -5.14%.

Regarding `COc1ccccc1N1CCN(C(=O)COc2ccc(C)cc2Br)CC1`, the growth inhibition is 12.1%.

On to `O=C(C1CC1)N1CCc2cc(S(=O)(=O)NCCC3=CCCCC3)ccc21`, for which the growth inhibition was 9.41%. The value for `Brc1cc(Br)c2ncnc(N3CCCCC3)c2c1` was 7.11%; that for `CCOC(=O)c1cn(CC)c2cc(N3CCCCC3)c(F)cc2c1=O` was -6.06%.
